B1: GFP-SLAIN1: GFP-tagged SLAIN1 (protein)
chain: MMAEQVKCASPVAASGAGPGPVVNAELEVKKLQELVRKLEKQNEQLRSRAASAAAAPHLLLLQPPPPSAPPPAGACSPLATHRAPASTTSPGPGALGPAFPGTYCLPSPAPSLLCSLQPADAPFVYSKPAAGFFGGGGSPEPGTAGTPPGEAATPPLPPPTLLDEVEPLDLESLAAWSEEDDYTWLYVGSSKTFTSPEKSPSPLQWCRHVLDNPTPEMEAARRSLRFRLEQGYTSRGSPLSPQSSIDSELSTSELEDDSISMGYKLQDLTDVQIMARLQEESLRQDYASTSASVSRNSSSVSLSSGKKGTCSDQEYDRYSLEDEEEFDHLPPPQPRLPRCSPFQRGIPHSQTFSSIRDCRRSPSTQYFPSNNFQQPQYYPPQAQTADQQPNRTNGDKLRRSMPNLARMPSTAAASSNLSSPVTVRSSQSFDSSLHGAGSGVSRVPSCIPSPGQIQHRVHSVGHFPVPIRQPLKATAYVSPTVQGSSSSGSSGSSGGSGSGMPLSNGTQLYSTTGIPTPNKAAASGILGRSALPRPSLAINGSNLPRSKIAQPVRSFLQPPKPLSSLSTLRDGNWRDGCY
modifications: left off: GFP, end not stated, kept
B2: GFP–CLIP-170-N: amino acids 4–309 of the rat CLIP-170 (protein)
chain: LKPSGLKAPTKILKPGSTALKTPAAAAAPLEKTVPSEKASGPPSSETQEEFVDDFRVGERVWVNGNKPGFIQFLGETQFAPGQWAGIVLDEPIGKNDGSVAGVRYFQCEPLKGIFTRPSKLTRKVQAEDEANGLQTAHARAASPLSTAAATMVSSSPATPSNIPQKPSQPVAKETSATPQISNLTKTASESISNLSEAGSVKKGERELKIGDRVLVGGTKAGVVRFLGETDFAKGEWCGVELDEPLGKNDGAVAGTRYFQCQPKYGLFAPVHKVTKIGFPSTTPAKAKAAAVRRVMATTPASLKRS
modifications: left off: GFP, end not stated, kept

Legend:
[1] = tested on: MT plus ends in HeLa cells; test: MT plus end tracking, live-cell imaging; format: cell-based; details: live or fixed cells
Summary of the method: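 HeLa cells were grown in 45% DME, 45% Ham's F10 and 10% fetal calf serum. Live imaging used TIRF/widefield at 37°C in a stage-top incubator in culture medium (100× 1.49 NA objective, EMCCD, 0.065 µm/pixel). For fixed cells, −20°C methanol was applied for 15 min, with a 15-min 4% PFA postfix for SLAIN1/2 and EB1 staining, followed by immunofluorescence on a widefield microscope.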

[2] = tested on: SLAIN2 C terminus / full-length CLIP-170; test: GST-SLAIN2 pull-down of CLIPs and full-length CLIP-170; format: binding

Molecule | MT plus end tracking / localization (in words) [1] | association with SLAIN2 C terminus [2]
B1 | colocalized with EB-positive MT ends | 
B2 |  | associated with the SLAIN2 C terminus

Reference: PMC3115796 (The Journal of Cell Biology, 2011)
